Measurements reported in ChEMBL document CHEMBL1159129, “Novel amidino substituted 2-phenylbenzothiazoles: synthesis, antitumor evaluation in vitro and acute toxicity testing in vivo” (Bioorg Med Chem, 2010).

Tests used:
MOLT-4 = assay: Growth inhibition of human MOLT4 cells after 72 hrs by MTT assay; type: functional, cell-based; conditions: MOLT-4, 72 h
How it was run: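 MOLT-4 leukemia cells grown in suspension in RPMI with 10% FBS, 2 mM glutamine, penicillin/streptomycin, 5% CO2, 37 °C. Inoculated at 1-3 × 10^4 cells/mL. Compounds from 4 × 10^-2 M DMSO stock were tested at 10^-8 to 10^-4 M (10-fold steps) for 72 h, then MTT. Quadruplicates in three experiments. IC50 interpolated by linear regression around 50% growth; '>' highest concentration when not reached.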

NCI-H460 = assay: Growth inhibition of human H460 cells after 72 hrs by MTT assay; type: functional, cell-based; conditions: NCI-H460, 72 h
How it was run: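 H460 lung carcinoma cells grown as monolayers in DMEM with 10% FBS, 2 mM glutamine, penicillin/streptomycin, 5% CO2, 37 °C. Seeded day 0 at 1-3 × 10^4 cells/mL. DMSO stocks (4 × 10^-2 M) were diluted in medium to five 10-fold concentrations, 10^-8 to 10^-4 M, for 72 h. MTT read-out, quadruplicate, three experiments. IC50 by linear regression of concentrations bracketing 50% growth.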

SW-620 = assay: Growth inhibition of human SW620 cells after 72 hrs by MTT assay; type: functional, cell-based; conditions: SW-620, 72 h
How it was run: (§1)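 Modified NCI protocol. Cells were plated on day 0 at 1-3 × 10^4 cells/mL according to doubling time. Agents were dissolved in DMSO (stock 4 × 10^-2 M) and serially diluted 10-fold in medium (10^-8–10^-4 M), with 72 h exposure. Viability by MTT (mitochondrial dehydrogenase). Four wells, three independent runs. IC50 from linear regression of the two concentrations flanking 50% growth.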

HCT-116 = assay: Growth inhibition of human HCT116 cells after 72 hrs by MTT assay; type: functional, cell-based; conditions: HCT-116, 72 h; how it was run: as §1
MCF7 = assay: Growth inhibition of human MCF7 cells after 72 hrs by MTT assay; type: functional, cell-based; conditions: MCF7, 72 h; how it was run: as §1
[1] = Acute toxicity in po dosed BALB/c mouse; type: organism-based; conditions: in vivo
How it was run: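 Female nulliparous, non-pregnant BALB/c mice, 12 weeks old, housed singly; food withheld 3-4 h before and 1-2 h after dosing. Single gavage dose in physiological saline (sonicated 15 min at 69 °C just before use), 0.5 mL/25 g body mass. OECD 425 up-and-down procedure, one animal per 24 h, dose adjusted by prior outcome; LD50 by maximum likelihood (AOT425StatPgm), 95% confidence interval.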

IC50 (MOLT-4) [nM]	IC50 (NCI-H460) [nM]	IC50 (SW-620) [nM]	IC50 (HCT-116) [nM]	IC50 (MCF7) [nM]	Compound	LD50 [1] [mg/kg]
17000	4000	7000	8000	11000	O=[N+]([O-])c1ccc(-c2nc3ccc(C4=NCCN4)cc3s2)cc1	–
> 100000	78000	> 100000	64000	11000	N=C(N)c1ccc(-c2nc3ccc(C(=N)N)cc3s2)cc1	–
3000	2000	800	2000	1000	c1cc(-c2nc3ccc(C4=NCCN4)cc3s2)ccc1C1=NCCN1	–
2000	3000	2000	3000	3000	O=[N+]([O-])c1ccc2nc(-c3ccc(C4=NCCN4)cc3)sc2c1	–
2000	1000	2000	2000	2000	N=C(N)c1ccc2nc(-c3ccc([N+](=O)[O-])cc3)sc2c1	–
1000	1000	2000	1000	1000	N=C(N)c1ccc(-c2nc3ccc([N+](=O)[O-])cc3s2)cc1	–

Compound	IC50 (MOLT-4) [nM]	IC50 (NCI-H460) [nM]	IC50 (SW-620) [nM]	IC50 (HCT-116) [nM]	IC50 (MCF7) [nM]	LD50 [1] [mg/kg]
Cl.Nc1ccc(-c2nc3ccc(C4=NCCN4)cc3s2)cc1	1000	400	700	1000	1700	696
Cl.N=C(N)c1ccc(-c2nc3ccc(N)cc3s2)cc1	2000	200	4000	3000	200	250
Cl.N=C(N)c1ccc2nc(-c3ccc(N)cc3)sc2c1	3000	4000	7000	10000	9000	67.3
Cl.Nc1ccc2nc(-c3ccc(C4=NCCN4)cc3)sc2c1	1000	300	300	1000	1000	250
